DDE Tn7 FP inh = inhibitors of Tn7 peptide binding to human fibrin DD(E). P02675. FP displacement of FITC-Tn7 peptide from fibrin DD(E); 0% = median of compound wells per plate. inhibition, % at 8.3 µM. 0.13% of 370,000 active. AID 720508;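 active = inhibition above the mean of compounds falling within the control limits plus 3 SD of them, cut at about 14% in these data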;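 also: 0% = plate median of compound wells and 100% = 10 µM Aha-Tn7 peptide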
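Assay system: Fibrin-DD(E) protein isolated from polymerized human fibrin clots; read-out basis: percent inhibition; medium: Tris/NaCl/CaCl2 buffer, pH 7.8; signal: FP measurement; incubation: 10 min plus 3 h, room temperature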
Tn6 DDE FP = disrupts Tn6 cyclic peptide binding to fibrin D-Dimer-E complex; P02675; Fibrin DD(E) TRITC-Tn6 fluorescence polarization displacement; inhibition, % at 8.3 µM; 0.21% of 370,000 active;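 active = inhibition above a per-campaign cutoff: mean of compounds within control limits plus 3 SD, cut at about 15% in these data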;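 also: 0% = median of all compound wells on the plate and 100% = blocking peptide control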
ABCG2 inh = blocks JC-1 efflux by human ABCG2 transporter. Q9UNQ0. IgMXP3 cells, flow cytometry. inhibition, % at 6.6 µM. 0.1% of 190,000 active. AID 1325;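 active = inhibition above 80%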;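 also: 0% = DMSO and 100% = nicardipine control wells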
Target sequence (Q9UNQ0 whole entry, looked up): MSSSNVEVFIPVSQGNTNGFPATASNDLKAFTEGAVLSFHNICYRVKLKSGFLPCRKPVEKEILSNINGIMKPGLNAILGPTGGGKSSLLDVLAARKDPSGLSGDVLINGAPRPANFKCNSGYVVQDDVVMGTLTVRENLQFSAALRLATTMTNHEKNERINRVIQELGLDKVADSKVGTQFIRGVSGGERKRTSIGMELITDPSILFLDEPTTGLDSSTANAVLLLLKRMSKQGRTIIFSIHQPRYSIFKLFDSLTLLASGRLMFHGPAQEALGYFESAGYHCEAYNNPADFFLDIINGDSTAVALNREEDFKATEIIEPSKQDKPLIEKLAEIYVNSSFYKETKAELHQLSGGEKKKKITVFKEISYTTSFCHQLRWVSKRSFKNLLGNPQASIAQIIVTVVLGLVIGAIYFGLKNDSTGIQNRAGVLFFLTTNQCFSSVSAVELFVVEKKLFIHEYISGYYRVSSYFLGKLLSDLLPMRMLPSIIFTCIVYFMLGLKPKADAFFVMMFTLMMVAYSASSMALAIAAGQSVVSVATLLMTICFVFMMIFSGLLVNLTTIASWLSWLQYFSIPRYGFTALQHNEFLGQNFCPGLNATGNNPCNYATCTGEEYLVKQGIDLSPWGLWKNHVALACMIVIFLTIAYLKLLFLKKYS
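Measure – % inhibition of efflux relative to nicardipine and DMSO · Test system – ABCG2 IgMXP3 and barcoded ABCB1 CCRF-Adr cell mix · Control set – nicardipine as high control, DMSO as low control · Compound – one concentration, 6.6 µM final · Signal – flow cytometry of retained JC-1 fluorescence · Timing – 10 min exposure at 25 °C with rotation, no wash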
ABCB1 block = human ABCB1 inhibition, ABCG2 as counter-screen. 0.067% of 190,000 active. CCRF-Adr cells, JC-1 efflux, flow cytometry. inhibition, % at 6.6 µM. P08183; in the data active = inhibition above about 40%;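 also: 0% = vehicle and 100% = reference inhibitor; higher value means more JC-1 retained so stronger ABCB1 efflux block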
GRK2 inh = blocks RNA aptamer binding to human GRK2; AID 488847; bead flow cytometry, FAM-aptamer displacement from GRK2; inhibition of aptamer binding, % at 10 µM; 0.59% of 330,000 active;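 active = inhibition of aptamer binding above 40%, roughly 3 SD of noise, on plates passing a quality check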;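 also: median bead fluorescence of bound FAM aptamer so fluorescent compounds give negative values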
Ins promoter up = MIN6 insulin promoter up-regulation | MIN6 insulin promoter-GFP reporter, high-content imaging; stronger effect = higher value | z-score at 5 µM | 0.3% of 190,000 active | AID 1625;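 active = z-score above 3 at 5 µM with at least 500 cells counted in the well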
GRK2 inh confirm = human GRK2 inhibition confirmation, cherry pick 1. aptamer displacement, % at 10 µM. bead-bound GRK2, FAM-aptamer displacement, flow cytometry. 4% of 2,000 active. shares compounds with GRK2 inh;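 active = aptamer displacement above 40%, near three times the noise of non-fluorescent compounds, on plates passing quality checks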;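 also: negative values mostly reflect intrinsic compound fluorescence rather than true enhancement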
Aptamer quench 1 = quenches fluorescent RNA aptamer, GRK2 hit artifact. shares compounds with GRK2 inh. Fluorescent RNA aptamer beads, quenching, flow cytometry; stronger effect = higher value. fluorescence change (kMESF span), kMESF (test concentration not listed). 110 tested, under 10 active;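 active = compounds whose bead fluorescence drops by more than 37 kMESF across the dose range, marking them as dye quenchers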
Aptamer quench SP = aptamer fluorescence quenching in GRK2 counter-screen | Carboxyfluorescein RNA aptamer on beads, flow cytometry quenching; stronger effect = lower value | fluorescence response (% of DMSO), % at 10 µM | 2,000 tested, under 10 active | shares compounds with GRK2 inh;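 active = compounds that quench the bead-bound fluorescent RNA probe, cutting fluorescence to under half of the solvent control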;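 also: counterscreen run without GRK2 so only probe quenching by compound is measured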
GRK2 CP2 = confirmation of human GRK2 inhibitors binding RNA aptamer site. shares compounds with GRK2 inh. bead-bound GRK2, FAM-aptamer displacement, flow cytometry. inhibition of aptamer binding, % at 10 µM. 360 tested, under 10 active;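 active = inhibition of aptamer binding above 40%, about triple the noise seen with nonglowing compounds, on plates passing quality control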;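 also: negative values mostly come from compounds that fluoresce themselves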
Aptamer quench3 = aptamer fluorescence quenching in GRK2 counter-screen dose response | shares compounds with GRK2 inh | Streptavidin beads, FAM-RNA aptamer fluorescence quenching, flow cytometry | change in fluorescence (kMESF span), kMESF (concentration not given with the values) | 25 tested, under 10 active | AID 504819;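 active = compounds quenching the bead-bound labeled aptamer, with fluorescence dropping by more than 37 kMESF over the dose range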
FAM quench SP = counter-screen for GRK2 binding hits: quenchers of fluorescent RNA aptamer; 360 tested, under 10 active; shares compounds with GRK2 inh; carboxyfluorescein RNA aptamer beads, flow cytometry quenching; stronger effect = lower value; fluorescence response vs DMSO, % at 10 µM; AID 588494;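 active = response vs DMSO under 50%, meaning signal dropped by over half, treated as fluorescence quencher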;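 also: labelled aptamer on streptavidin beads without GRK2 as a quench counter-screen; 100% = bead fluorescence of DMSO wells and lower means quenching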
FAM quench DR = aptamer fluorescence quenching in GRK2 powder counter-screen. shares compounds with GRK2 inh. Bead-bound FAM RNA aptamer fluorescence quenching, flow cytometry; stronger effect = lower value. fluorescence ratio to DMSO, % at 11.1 µM. 35 tested, under 10 active. AID 588496;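 active = compounds that dim the fluorescent label, raw bead signal shifting by over 33 units between lowest and highest dose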
* = called active by the depositor; · = no result given; + = active, no number. This is a sample that favours compounds with a hit; in the whole collection about 0.99% have one here.

SMILES	DDE Tn7 FP inh	Tn6 DDE FP	ABCG2 inh	ABCB1 block	GRK2 inh	Ins promoter up	GRK2 CP2	FAM quench SP	others
C#CCSc1nc2sc3c(c2c(=O)n1C)CCC3	0.7	-2.1	·	·	55.0*	·	66.9*	102.0	GRK2 inh confirm=52.5*;Aptamer quench 1=4;Aptamer quench SP=164.5;Aptamer quench3=-2.9;FAM quench DR=99.0
CCCCCCCC1CC(CSC(=N)N)OC1=O (centres undefined)	3.5	12.7	-0.1	0.0	0.0	0.03	·	·
O=C1c2ccccc2CCC12N=NCC2c1ccc(Br)cc1 (centres undefined)	-1.6	1.2	0.8	-0.1	3.0	0.09	·	·
COCCNCCCOc1ccc(C(C)(C)c2ccccc2)cc1	-2.6	-2.5	1.7	0.8	100.0*	1.05	-1.4	101.0
O=C(CSc1nc2ccccc2c(=O)[nH]1)NC1CCCCC1	-6.5	2.8	·	·	·	·	·	·
Cc1ccccc1CS(=O)(=O)Cc1ccc(C(=O)Nc2ccccc2C)o1	1.4	-1.0	·	·	·	·	·	·
Fc1ccc(-c2n[nH]c(=S)n2N=Cc2ccc(OCc3ccccc3)cc2)cc1	6.8	1.8	·	·	·	·	·	·
Cc1ccc(CNC(=O)CN2C(=O)NC(C)(c3ccc(Cl)cc3)C2=O)cc1 (centres undefined)	7.7	-4.0	·	·	0.0	·	·	·
Fc1cccc(Nc2ncnc3sc4c(c23)CCC4)c1	-5.3	-8.9	24.9	-1.1	94.0*	·	-13.3	101.0
COc1ccc(C2CC(c3cccs3)=NN2C(=O)c2ccc(Br)o2)cc1 (centres undefined)	-2.9	5.7	5.3	0.9	86.0*	-0.41	14.7	108.0
OC(CNC1CCCCCC1)COc1cccc2ccccc12 (centres undefined)	-1.1	0.0	·	·	52.0*	·	·	·	GRK2 inh confirm=-4.6;Aptamer quench SP=95.0
CCOC(=O)C(C(=O)OCC)c1cc(Br)c2noc3c2c1C(=O)c1ccccc1-3	9.6	4.7	+	156.0*	51.0*	2.41	·	·	GRK2 inh confirm=11.1;Aptamer quench SP=102.2
Cc1nnc(NC(=O)CCS(=O)(=O)c2ccccc2)s1	-2.5	-3.4	·	·	9.0	·	·	·	GRK2 inh confirm=2.1;Aptamer quench SP=99.7
O=C(COc1ccc(Cl)cc1)NCc1nnc(SCC(=O)Nc2ccccc2)o1	-7.5	1.1	5.2	0.9	1.0	0.06	·	·
COC(=O)c1cc2c(c3c4cc(C)ccc4n(C(=O)c4ccccc4)c13)C(=O)N(Cc1ccccc1)C2	5.8	5.1	·	·	·	·	·	·
Cc1nn(-c2ccc(F)cc2)c(Cl)c1/C=C(/CC(=O)O)c1nc2ccccc2s1	2.6	-3.5	·	·	·	·	·	·
CCN1CCCC1Cn1cnc2c([nH]c3cccc(Cl)c32)c1=O (centres undefined)	5.7	5.2	2.5	0.3	0.0	-0.49	·	·
COc1ccc(-c2csc(Nc3ccc(S(N)(=O)=O)cc3)n2)cc1	-2.6	-2.1	1.9	0.0	44.0*	-0.97	-10.8	100.0
CN(C)CCCN(C(=O)c1ccc(S(=O)(=O)N2CCOCC2)cc1)c1nc2cc3c(cc2s1)OCO3	-1.7	-1.9	·	·	0.0	·	·	·
COc1ccc(-c2noc(N3CCC(C(=O)Nc4ccccc4Cl)CC3)n2)cc1	0.7	-6.2	·	·	0.0	·	·	·
CCCNC(=O)NC(=O)CSc1nnc(-c2ccncc2)n1CC	1.1	3.0	0.3	0.1	61.0*	0.24	·	·	GRK2 inh confirm=-1.6;Aptamer quench SP=100.5
Cc1ccccc1NC(=O)N1CCN(C/C=C/c2ccccc2)CC1	-1.2	-6.7	1.4	0.1	66.0*	-0.16	·	·	GRK2 inh confirm=2.9;Aptamer quench SP=99.0
CC(C)(C)C(=O)OC12CCCN(C1)/C(=C/c1ccncc1)C2 (centres undefined)	-6.1	8.1	·	·	·	·	·	·
CC(C)(C)NC(=O)COC(=O)CCC(=O)c1ccc(F)cc1	2.1	-10.4	5.2	0.6	99.0*	0.11	·	·	GRK2 inh confirm=0.3;Aptamer quench SP=101.2
N#CCC[C@H]1CC[C@]2(CCCN(C(=O)c3ccno3)C2)O1	2.6	-0.4	·	·	·	·	·	·
SMILES	DDE Tn7 FP inh	Tn6 DDE FP	ABCG2 inh	ABCB1 block	GRK2 inh	Ins promoter up	GRK2 CP2	FAM quench SP	others
Cn1c(N2CCN(C(=O)Nc3ccc(C(F)(F)F)cc3)CC2)nc2ccccc21	7.6	-4.0	3.4	0.7	3.0	-0.89	·	·	GRK2 inh confirm=-1.2;Aptamer quench SP=97.0
C=CCNC(=S)NNC(=O)C(CCCC)CC(O)COCC(C)C (centres undefined)	4.8	-3.2	·	·	45.0*	-0.13	·	·	GRK2 inh confirm=3.6;Aptamer quench SP=101.2
Cc1nn(C)c(C)c1S(=O)(=O)N1CCCC(C(=O)N2CCN(c3ccccc3)CC2)C1 (centres undefined)	-0.8	-0.1	1.8	1.2	82.0*	-0.6	·	·	GRK2 inh confirm=-0.9;Aptamer quench SP=98.9
COc1ccc(C(=O)Nc2cccc(-c3ccc(N4CCOCC4)nn3)c2)cc1	2.6	9.5	·	·	1.0	·	·	·	GRK2 inh confirm=4.3;Aptamer quench SP=102.5
Cc1nn(C)c(C)c1N1C(=O)c2cccc3c(Br)ccc(c23)C1=O	3.1	0.1	1.4	1.2	0.0	·	·	·
O=C(CCS(=O)(=O)c1ccccc1)Nc1nnc(C(F)(F)F)s1	-9.8	-0.6	·	·	25.0	·	·	·	GRK2 inh confirm=8.8;Aptamer quench SP=101.8
COc1ccc(NC(=O)N2CCC(N(C)CCC(C)C)CC2)cc1OC	2.4	3.6	·	·	·	·	·	·
COc1cc(OC)cc(-c2cc3cc4c(cc3cn2)OCO4)c1	·	·	·	·	0.0	·	·	·
O=S(=O)(Nc1ncnc2sc3c(c12)CCC3)c1cc(F)ccc1F	4.4	1.0	·	·	0.0	0.74	·	·
CCC(=O)c1cn(CC(=O)Nc2ccccc2F)c2ccccc12	4.1	-2.7	·	·	3.0	·	·	·
COc1ccc([N+](=O)[O-])cc1NC(=O)COC(C)=O	1.3	-10.7	8.4	0.2	0.0	1.66	·	·
COc1cc(OC)cc(C(=O)Nc2cccc(-c3ccc(N4CCOCC4)nn3)c2)c1	5.9	6.9	·	·	5.0	·	·	·
CCCCCCCC1CC(CSc2ncn[nH]2)OC1=O (centres undefined)	-3.4	3.4	-5.0	-0.1	0.0	·	·	·
